From ChEMBL document CHEMBL1158096, “Cytotoxic triterpenoids from the leaves of Microtropis fokienensis” (J Nat Prod, 2006)
In brackets after ≈: the same amount, converted by molar mass. Activity calls are given as the source filed them. The calls are words filed in the database; no cut-off is given here.

What was measured:
MCF7 = assay: Cytotoxicity against human MCF7 cells after 3 days by MTT method; type: functional, cell-based
In short: (§1)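 Freshly trypsinized cells seeded at 5000-10 000 per well; compounds added from DMSO stocks. After 3 days in culture, attached cells incubated with MTT ([…], 1 h), solubilized in DMSO, absorbance read at 550 nm. IC50 = concentration reducing cell growth by 50%. Mean of two to three separate experiments, each in triplicate.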

HepG2 = assay: (§2) Cytotoxicity against human Hep G2 cells after 3 days by MTT method; type: functional, cell-based; in short: as §1
A549 = assay: Cytotoxicity against human A549 cells after 3 days by MTT method; type: functional, cell-based; in short: as §1
Hep 3B2 = assay: (§3) Cytotoxicity against human Hep3B cells after 3 days by MTT method; type: functional, cell-based; in short: as §1
MDA-MB-231 = assay: Cytotoxicity against human MDA-MB-231 cells after 3 days by MTT method; type: functional, cell-based; in short: as §1
[1] = as §2; type: functional, cell-based; conditions: HepG2, 72 h; in short: as §1
[2] = as §3; type: functional, cell-based, Hep 3B2; conditions: 72 h; in short: as §1

SMILES | Activity (MCF7) | Activity (HepG2) | Activity (A549) | Activity (Hep 3B2) | Activity (MDA-MB-231) | IC50 [1] | IC50 [2]
CO[C@@H]1C=C2[C@@H]3[C@@H](C)[C@H](C)CC[C@]3(C)CC[C@@]2(C)[C@]2(C)CC[C@H]3C(C)(C)[C@@H](O)CC[C@]3(C)[C@@H]12 | inactive | inactive | inactive | inactive | inactive |  | 
CC1(C)CC[C@@]23CC[C@]4(C)[C@@](C=C[C@@H]5[C@@]6(C)CC[C@H](O)C(C)(C)[C@@H]6CC[C@]54C)(OC2)[C@@H]3C1 | inactive | inactive | inactive | inactive | inactive |  | 
Oc1cc(O)c2c(c1)O[C@H](c1ccc(O)c(O)c1)[C@H](O)C2 | inactive | inactive | inactive | inactive | inactive |  | 
O=c1c(O)c(-c2ccc(O)cc2)oc2cc(O)cc(O)c12 | inactive | inactive | inactive | inactive | inactive |  | 
CC1(C)C(=O)CC[C@]2(C)[C@H]3C=C[C@]45OC[C@@]6(CC[C@](C)(CO)C[C@H]64)CC[C@@]5(C)[C@]3(C)CC[C@@H]12 | inactive | inactive | inactive | inactive | inactive |  | 
CO[C@@H]1C=C2[C@@H]3[C@@H](C)[C@H](C)CC[C@]3(CO)CC[C@@]2(C)[C@]2(C)CC[C@H]3C(C)(C)[C@@H](O)CC[C@]3(C)[C@@H]12 | inactive |  | inactive | inactive | inactive | 4.6 µg/mL (≈ 9.73 µM) | 
C[C@H]1[C@H](C)CC[C@@]23CC[C@@]4(C)[C@]5(C)CC[C@@H]6[C@](C)(CC[C@H](O)[C@@]6(C)CO)[C@H]5CC(=O)[C@]4(OC2)[C@H]13 [MICROFOKIENOXANE C] | inactive |  | inactive |  | inactive | 3.8 µg/mL (≈ 8.04 µM) | 4.5 µg/mL (≈ 9.52 µM)
C[C@H]1[C@H](C)CC[C@@]23CC[C@]4(C)[C@@](C=C[C@@H]5[C@@]6(C)CC[C@H](O)C(C)(C)[C@@H]6CC[C@]54C)(OC2)[C@H]13 | inactive | inactive | inactive | inactive | inactive |  | 
C=C(CO)[C@@H]1CC[C@]2(C)CC[C@]3(C)[C@H](CC[C@@H]4[C@@]5(C)CC[C@H](O)C(C)(C)[C@@H]5CC[C@]43C)[C@@H]12 | inactive | inactive | inactive | inactive | inactive |  | 
COC(=O)/C=C/c1ccc(O)cc1 | inactive | inactive | inactive | inactive | inactive |  | 
C[C@H]1[C@H](C)CC[C@@]23CC[C@]4(C)[C@@](C=C[C@@H]5[C@@]6(C)CC[C@H](O)[C@@](C)(CO)[C@@H]6CC[C@]54C)(OC2)[C@H]13 | inactive | inactive | inactive | inactive | inactive |  | 
C[C@H]1[C@H](C)CC[C@]2(CO)CC[C@]3(C)C(=CC[C@@H]4[C@@]5(C)CC[C@H](O)C(C)(C)[C@@H]5CC[C@]43C)[C@H]12 | inactive | inactive | inactive | inactive | inactive |  | 
C=C(CO)[C@@H]1CC[C@]2(CO)CC[C@]3(C)[C@H](CC[C@@H]4[C@@]5(C)CC[C@H](O)C(C)(C)[C@@H]5CC[C@]43C)[C@@H]12 | inactive | inactive | inactive | inactive | inactive |  | 
C[C@H]1[C@H](C)CC[C@]23CO[C@@]4(C=C[C@@H]5[C@@]6(C)CC[C@H](O)C(C)(C)[C@@H]6CC[C@@]5(C)[C@]4(C)C[C@@H]2O)[C@H]13 | inactive | inactive | inactive | inactive | inactive |  | 
